Consider eight molecules from ChEMBL document CHEMBL1142519, “Synthesis and antiprotozoal activity of cationic 2-phenylbenzofurans” (J Med Chem, 2008).

Series [1] is described as follows: Selectivity index, ratio of IC50 for rat L6 cells to IC50 for Trypanosoma brucei rhodesiense STIB 900. The class given is toxicity, cell-based. The following applies: read-out: Ratio IC50. The procedure, abridged: (§1)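 Ratio of the L6 rat myoblast cytotoxicity IC50 to the IC50 against the parasite named in the line. Each IC50 is the average of duplicate determinations.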

Series [2] deals with Trypanosoma brucei rhodesiense. Put plainly: Antitrypanosomal activity against Trypanosoma brucei rhodesiense STIB 900 infected acute mouse model assessed as survival time at 10 mg/kg, ip. The class given is functional. The following applies: route intraperitoneal. The essentials: (§2)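 STIB900 acute mouse model of T. b. rhodesiense infection, with intraperitoneal dosing. Read-out is the average days of survival of treated mice. Cures are counted as mice that survive and stay parasite-free for 60 days.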

Series [3] concerns Trypanosoma brucei rhodesiense. The series can be described thus: Antitrypanosomal activity against Trypanosoma brucei rhodesiense STIB 900 bloodstream trypomastigotes. The class given is functional, organism-based. The procedure, abridged:
(§3)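 IC50 values in µM, each the average of duplicate determinations. Parasites were T. b. rhodesiense STIB900 and axenic amastigotes of L. donovani MHOM/SD/62/1S-CL2D. Cytotoxicity was run on rat L6 myoblast cells.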

Series [4] concerns Trypanosoma brucei rhodesiense. Put plainly: Antitrypanosomal activity against Trypanosoma brucei rhodesiense STIB 900 infected acute mouse model assessed as survival time at 1 mg/kg, ip administered daily for 4 days. The series is classed as functional. The following applies: route intraperitoneal. The procedure, abridged:
as §2

A further series has as its system Plasmodium falciparum. The series can be described thus: Antiplasmodial activity against chloroquine-resistant Plasmodium falciparum K1. The series is classed as functional, organism-based. The procedure, abridged: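 In vitro IC50 against chloroquine-resistant P. falciparum K1, reported as the average of duplicate determinations.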
For series [5], the system named is Trypanosoma brucei rhodesiense. The series can be described thus: Antitrypanosomal activity against Trypanosoma brucei rhodesiense STIB 900 infected acute mouse model assessed as survival time at 5 mg/kg, ip administered daily for 4 days. The series is classed as functional. The following applies: route intraperitoneal. The essentials: as §2
Series [6] is described as follows: Selectivity index, ratio of IC50 for rat L6 cells to IC50 for chloroquine-resistant Plasmodium falciparum K1. The class given is toxicity, cell-based. The following applies: read-out: Ratio IC50. The essentials: as §1
Series [7] can be described thus: Selectivity index, ratio of IC50 for rat L6 cells to IC50 for Leishmania donovani MHOM/SD/62/1S-CL2D. The class given is toxicity, cell-based. The following applies: read-out: Ratio IC50. The essentials:
as §1

The test system of the next series is Leishmania donovani. Put plainly: Antileishmanial activity against Leishmania donovani MHOM/SD/62/1S-CL2D axenic amastigotes. The class given is functional, organism-based. The essentials:
as §3

The next series concerns L6. Put plainly: Cytotoxicity against rat L6 cells. The series is classed as cell-based. The essentials: as §3
Series [8] relates to Trypanosoma brucei rhodesiense. Put plainly: Antitrypanosomal activity against Trypanosoma brucei rhodesiense STIB 900 infected acute mouse model assessed as cured mouse at 5 mg/kg, ip daily for 4 days. The series is classed as functional, organism-based. The arrangement: dose 5 mg/kg. The procedure, abridged:
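STIB900 acute mouse model of trypanosomiasis with intraperitoneal dosing. The regimens were daily for 4 days at 20, 5 or 1 mg/kg, or a single 10 mg/kg dose. A cure is a mouse that survives and is parasite-free for 60 days. Average days of survival are also recorded.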

Calls of active or inactive are those of the source. No cut-off for these calls is given here.

Usually IC50 stands for the concentration at which inhibition is half-maximal. Read a high IC50 as weaker potency in that assay. Take `N=C(N)c1ccc(-c2cc3cc(C(=N)N)cc(O)c3o2)c(O)c1`: the selectivity ratio in series [1] worked out at 117; in series [6] it was 34; in [7], 0.2. Further, the Survival in series [2] was greater than 49.5 days; in [4], greater than 33.5 days; in series [5], greater than 56.8 days. Besides, the IC50 was 0.018 µM in series [3], 0.061 µM with Plasmodium falciparum, 14 µM in the series with Leishmania donovani and 2.1 µM in the series on L6.
Consider `COc1cc(C2=NCCN2)ccc1-c1cc2ccc(C3=NCCN3)cc2o1`, for which the selectivity ratio is 90 in [1], 57 in series [6] and less than 0.04 in series [7]. Besides, the IC50 in [3] was 0.049 µM; with Plasmodium falciparum, 0.077 µM; in the series with Leishmania donovani, greater than 100 µM; in the series on L6, 4.4 µM. The result in series [8] was inactive. The Survival in series [5] is 7 days.
In the case of `CC(C)NC(=N)c1ccc(-c2cc3ccc(C(=N)NC(C)C)cc3o2)c(O)c1`, the selectivity ratio in series [1] is greater than 20300; in [6] it was greater than 307; in series [7], greater than 5. The Survival in series [2] is greater than 51.8 days; in series [4], greater than 46.5 days; in series [5] it was greater than 55.5 days. Moreover, the IC50 was 0.009 µM in series [3], 0.597 µM in the series with Plasmodium falciparum, 39 µM with Leishmania donovani and greater than 183 µM with L6.
For the molecule `Oc1cc(C2=NCCN2)ccc1-c1cc2cc(C3=NCCN3)cc(O)c2o1`, the selectivity ratio in [1] is greater than 19300; in series [6], greater than 6430; in [7], greater than 12. The IC50 in [3] was 0.01 µM; with Plasmodium falciparum, 0.03 µM; in the series on Leishmania donovani, 16 µM; in the series on L6 it was greater than 193 µM. Moreover, in [8], the result was inactive. For the same molecule, the Survival in series [5] was greater than 21 days.
On to `Oc1cc(C2=NCCN2)cc2cc(-c3ccc(C4=NCCN4)cc3)oc12`, for which the selectivity ratio in series [1] was greater than 50800; in series [6], greater than 9230; in [7] it was greater than 27. In addition, the Survival in series [2] is greater than 51.3 days; in [4], greater than 39 days; in [5] it was greater than 49.8 days. In addition, the IC50 is 0.004 µM in series [3], 0.022 µM in the series with Plasmodium falciparum, 7.4 µM in the series on Leishmania donovani and greater than 203 µM in the series on L6.
Turning to `Oc1cc(C2=NCCN2)ccc1-c1cc2ccc(C3=NCCN3)cc2o1`, the figures for the selectivity ratio in series [1], in [6] and in series [7] were greater than 17500, greater than 1970 and greater than 15, respectively. Further, the IC50 in series [3] is 0.011 µM; in the series with Plasmodium falciparum it was 0.098 µM; in the series with Leishmania donovani, 13 µM; in the series on L6, greater than 193 µM. Also, in series [8], the result was inactive. For the same molecule, the Survival in series [5] turned out to be 23 days.
Take `N=C(N)c1cccc(-c2cc3ccc(C(=N)N)cc3o2)c1`: the figures for the selectivity ratio in [1], in series [6] and in [7] were 6240, 32800 and 9, respectively. The IC50 in series [3] stood at 0.021 µM; with Plasmodium falciparum it was 0.004 µM; in the series with Leishmania donovani, 14 µM; in the series on L6 it was 131 µM. Besides, the result in [8] was inactive. The Survival in series [5] amounted to 33 days.
Take `N=C(N)c1ccc(-c2cc3cc(C(=N)N)cc(O)c3o2)cc1`: the selectivity ratio in series [1] was 61300; in series [6], 3920; in series [7], 35. Further, the results for the Survival in series [2], in series [4] and in [5] were greater than 43 days, greater than 30.8 days and greater than 60 days, respectively. The IC50 is 0.003 µM in series [3], 0.047 µM with Plasmodium falciparum, 5.3 µM in the series on Leishmania donovani and 184 µM with L6. The result in series [8] was Active.
